According to ChEMBL document CHEMBL4014285, “Novel, highly potent systemic glucokinase activators for the treatment of Type 2 Diabetes Mellitus” (Bioorg Med Chem Lett, 2017):
Values after ≈ are worked out from the molar mass of the structure shown.

Legend:
[1] = molecular target: T1, Hexokinase-4 (Homo sapiens) (UniProt P35557); assay: Activation of recombinant human glucokinase assessed as conversion of D-glucose to D-glucose-6-phosphate in presence of 10 mM glucose by G6PDH coupled spectrophotometric assay relative to control
T1 sequence (whole entry): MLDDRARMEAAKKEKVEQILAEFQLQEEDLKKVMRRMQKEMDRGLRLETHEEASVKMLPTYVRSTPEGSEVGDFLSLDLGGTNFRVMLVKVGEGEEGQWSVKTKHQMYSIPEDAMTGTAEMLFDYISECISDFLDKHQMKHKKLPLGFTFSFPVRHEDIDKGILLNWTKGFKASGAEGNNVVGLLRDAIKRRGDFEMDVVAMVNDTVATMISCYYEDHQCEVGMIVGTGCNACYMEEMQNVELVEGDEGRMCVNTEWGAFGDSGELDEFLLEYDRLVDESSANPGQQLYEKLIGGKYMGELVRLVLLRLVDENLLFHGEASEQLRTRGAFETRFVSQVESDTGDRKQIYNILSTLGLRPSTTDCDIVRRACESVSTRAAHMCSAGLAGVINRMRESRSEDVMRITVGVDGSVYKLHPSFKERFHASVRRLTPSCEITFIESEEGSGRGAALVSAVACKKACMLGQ
In short: (§1)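 Recombinant human GK; ATP-dependent D-glucose-6-phosphate formation from D-glucose at 2.5 or 10 mM, read by continuous glucose-6-phosphate dehydrogenase coupled spectrophotometry. Activators titrated at 1% DMSO final, DMSO as control. EC50 = concentration giving half of maximal increase in product formation; maximum activity expressed as percent velocity increase vs DMSO at saturating activator. Single titration.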

[2] = molecular target: T1, Hexokinase-4 (Homo sapiens); assay: Activation of recombinant human glucokinase assessed as conversion of D-glucose to D-glucose-6-phosphate in presence of 2.5 mM glucose by G6PDH coupled spectrophotometric assay relative to control; in short: as §1
Hexokinase-4 [3] = molecular target: T2, Hexokinase-4 (Homo sapiens, UniProt P35557); assay: Activation of recombinant human glucokinase assessed as conversion of D-glucose to D-glucose-6-phosphate in presence of 10 mM glucose by G6PDH coupled spectrophotometric assay; in short: as §1
T2 sequence (P35557 whole entry): T1 sequence (whole entry)

Hexokinase-4 [4] = molecular target: T3, Hexokinase-4 (Rattus norvegicus, UniProt P17712); assay: Activation of glucokinase in rat INS-1 cells assessed as increase in D-2-deoxyglucose-6-phosphate level in presence of D-2-deoxyglucose by HILIC LC-MS method; type: cell-based
T3 sequence (P17712 whole entry): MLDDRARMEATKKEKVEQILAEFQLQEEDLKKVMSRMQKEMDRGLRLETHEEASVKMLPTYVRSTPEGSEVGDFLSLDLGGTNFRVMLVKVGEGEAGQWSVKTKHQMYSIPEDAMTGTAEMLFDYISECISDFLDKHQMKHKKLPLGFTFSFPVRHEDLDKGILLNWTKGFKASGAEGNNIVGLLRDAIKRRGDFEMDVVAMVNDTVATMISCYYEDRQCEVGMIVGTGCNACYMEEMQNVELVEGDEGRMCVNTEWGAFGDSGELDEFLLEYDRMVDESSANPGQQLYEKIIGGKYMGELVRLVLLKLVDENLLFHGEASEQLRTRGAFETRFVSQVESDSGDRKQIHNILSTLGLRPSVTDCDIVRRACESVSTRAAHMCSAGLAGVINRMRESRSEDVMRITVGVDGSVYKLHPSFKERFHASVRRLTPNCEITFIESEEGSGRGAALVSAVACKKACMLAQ
In short: (§2)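 GKACA cell assay in rat INS-1 Clone-13 insulinoma cells or freshly isolated primary rat hepatocytes; intracellular D-2-deoxyglucose-6-phosphate formed from exogenous D-2-deoxyglucose quantified by HILIC LC-MS; EC50 from a single titration.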

Hexokinase-4 [5] = molecular target: T2, Hexokinase-4; assay: Activation of recombinant human glucokinase assessed as conversion of D-glucose to D-glucose-6-phosphate in presence of 2.5 mM glucose by G6PDH coupled spectrophotometric assay; in short: as §1
Hexokinase-4 [6] = molecular target: T3, Hexokinase-4; assay: Activation of glucokinase in primary rat hepatocytes assessed as increase in D-2-deoxyglucose-6-phosphate level in presence of D-2-deoxyglucose by HILIC LC-MS method; type: cell-based; in short: as §2
[7] = Solubility of the compound at pH 2; type: physicochemical; settings: buffer
[8] = Mean residence time in rat; type: ADME; settings: in vivo
[9] = Total drug level in HFD-fed C57BL/6 mouse plasma at 0.10 mg/kg, po measured at 4 hrs post dose; type: ADME, organism-based; settings: 0.1 mg/kg
In short: (§3)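 3-week high fat diet-fed C57BL/6 mice given 0.01, 0.03 or 0.10 mg/kg orally; total (bound plus unbound) drug concentration in plasma sampled 4 h after dosing.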

[10] = Unbound fraction in C57BL/6 mouse plasma; type: ADME, cell-free
In short: (§4)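 Unbound fraction determined in 100% human or C57BL/6 mouse plasma.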

Rattus norvegicus [11] = species on record: Rattus norvegicus; assay: Dose normalized Cmax in rat; type: ADME; settings: in vivo
Plasma = assay: Total drug level in po dosed HFD-fed C57BL/6 mouse plasma measured at 4 hrs post dose; type: ADME, organism-based; settings: in vivo; in short: as §3
[12] = Total drug level in HFD-fed C57BL/6 mouse plasma at 0.03 mg/kg, po measured at 4 hrs post dose; type: ADME, organism-based; in short: as §3
[13] = Half life in rat; type: ADME; settings: in vivo
[14] = Stability of compound in human liver microsomes assessed as compound remaining at 1 uM measured after 30 mins; type: ADME, microsome; settings: read-out: Stability
In short: (§5)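 Human or rat liver microsome preparations incubated with compound; percent parent remaining after 30 min.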

[15] = Apparent permeability in pig LLC-PK1 cells; type: ADME, cell-based, Sus scrofa
[16] = Solubility of the compound at pH 7; type: physicochemical; settings: buffer
Rattus norvegicus [17] = species on record: Rattus norvegicus; assay: Dose normalized AUC in rat; type: ADME; settings: in vivo
[18] = Total drug level in HFD-fed C57BL/6 mouse plasma at 0.01 mg/kg, po measured at 4 hrs post dose; type: ADME, organism-based; in short: as §3
[19] = Stability of compound in rat liver microsomes assessed as compound remaining at 1 uM measured after 30 mins; type: ADME, microsome; settings: read-out: Stability; in short: as §5
[20] = Oral bioavailability in rat; type: ADME, organism-based; settings: in vivo
[21] = Clearance in rat; type: ADME; settings: in vivo
[22] = Volume of distribution at steady state in rat; type: ADME; settings: in vivo, read-out: Vdss
[23] = Apparent permeability in MDCK cells; type: ADME, cell-based, Canis lupus familiaris; settings: dog
[24] = Unbound fraction in human plasma; type: ADME, cell-free; in short: as §4

Row | Compound | %max [1] | %max [2] | EC50 (Hexokinase-4 [3]) | EC50 (Hexokinase-4 [4]) | EC50 (Hexokinase-4 [5]) | EC50 (Hexokinase-4 [6]) | further results
1 | CN1C(=O)CCC1c1cc2[nH]c(-c3ccccn3)cc2cc1Oc1ccc(S(C)(=O)=O)nc1 (stereo in doubt; 1-en) [listing 1 of 2 here] |  |  | 0.8 nM | 33 nM | 4.2 nM | 93 nM | 
2 | CN1C(=O)CCC1c1cc2[nH]c(-c3ccc(C(F)(F)F)cn3)cc2cc1Oc1ccc(S(C)(=O)=O)nc1 (single isomer, unassigned; ent-2) | 141% | 583% |  |  |  |  | 
3 | CN1C(=O)CCC1c1cc2[nH]c(-c3ccccn3)cc2cc1Oc1ccc(S(C)(=O)=O)nc1 (single isomer, unassigned; ent-1) |  |  | 2.4 nM | 0.9 nM | 3.7 nM | 7.5 nM | solubility [7]: 194 µM (≈ 89.7 µg/mL); MRT [8]: 2.85 h; concentration at 4 h [9]: 18 nM; fraction unbound [10]: 0.072; Cmax/dose (Rattus norvegicus [11]): 0.235 µM·kg/mg; Drug uptake (Plasma): Dose-dependent effect; concentration at 4 h [12]: 12 nM; half-life [13]: 2.8 h; remaining at 0.5 h, 1 µM [14]: 75%; Papp [15]: 40 ×10⁻⁶ cm/s; solubility [16]: 142 µM (≈ 65.7 µg/mL); AUC/dose (Rattus norvegicus [17]): 0.59 µM·kg·h/mg; concentration at 4 h [18]: 3.8 nM; remaining at 0.5 h, 1 µM [19]: 79%; bioavailability [20]: 30%; clearance [21]: 18 mL/min/kg; Vd [22]: 3.05 L/kg; Papp [23]: 40 ×10⁻⁶ cm/s; fraction unbound [24]: 0.087
4 | COC(=O)c1ccc(-c2cc3cc(Oc4ccc(S(C)(=O)=O)nc4)c(C4CCC(=O)N4C)cc3[nH]2)nc1 (racemic) | 184% | 739% | 3.4 nM | 7.8 nM | 8.2 nM | 20 nM | 
5 | CN1C(=O)CCC1c1cc2[nH]c(-c3cnccn3)cc2cc1Oc1ccc(S(C)(=O)=O)nc1 (stereo in doubt; 3) |  |  | 4.2 nM | 7.2 nM | 4.5 nM | 23 nM | 
6 | CN1C(=O)CCC1c1cc2[nH]c(-c3ccccn3)cc2cc1Oc1ccc(S(C)(=O)=O)nc1 (stereo in doubt; 1-en) [listing 2 of 2 here] | 158% | 628% |  |  |  |  | 
7 | CN1C(=O)CCC1c1cc2[nH]c(-c3ccc(C(C)(C)O)cn3)cc2cc1Oc1ccc(S(C)(=O)=O)nc1 (stereo in doubt; 4-en) |  |  | 9.8 nM | 38 nM | 31 nM | 34 nM | 

More lines, main results first:

Row | %max [1] | %max [2] | EC50 (Hexokinase-4 [3]) | EC50 (Hexokinase-4 [4]) | EC50 (Hexokinase-4 [5]) | EC50 (Hexokinase-4 [6]) | Compound | further results
8 | 173% | 739% |  |  |  |  | CN1C(=O)CCC1c1cc2[nH]c(-c3ccc(C(C)(C)O)cn3)cc2cc1Oc1ccc(S(C)(=O)=O)nc1 (stereo in doubt; 4) | 
9 | 179% | 683% | 9.6 nM | 2110 nM | 24 nM | 728 nM | CN1C(=O)CCC1c1cc2[nH]c(-c3ccc(C(F)(F)F)cn3)cc2cc1Oc1ccc(C(=O)O)cc1 (centres undefined) | solubility [7]: 5 µM (≈ 2.48 µg/mL); solubility [16]: 113 µM (≈ 56 µg/mL)
10 |  |  | < 0.85 nM | 2.5 nM | 2.4 nM | 2.7 nM | CN1C(=O)CCC1c1cc2[nH]c(-c3ccc(C(F)(F)F)cn3)cc2cc1Oc1ccc(S(C)(=O)=O)nc1 (stereo in doubt; 5) | 
11 |  |  | 1 nM | 37 nM | 5.5 nM | 77 nM | Cc1cnc(-c2cc3cc(Oc4ccc(S(C)(=O)=O)nc4)c(C4CCC(=O)N4C)cc3[nH]2)s1 (stereo in doubt; 2-en) | 
12 | 123% | 452% | 9.2 nM | 22 nM | 4.8 nM | 232 nM | CCOC(=O)c1ccc(Oc2cc3cc(-c4ccc(C(F)(F)F)cn4)[nH]c3cc2C2CCC(=O)N2C)cc1 (centres undefined) | 
